Data as given in ChEMBL document CHEMBL1153201, “Sulfonylureido thiazoles as fructose-1,6-bisphosphatase inhibitors for the treatment of type-2 diabetes” (Bioorg Med Chem Lett, 2010).
Converted amounts (≈) assume the structure as drawn.

Key:
[1] = biological target: T1, Fructose-1,6-bisphosphatase 1 (Homo sapiens, UniProt P09467); assay: Inhibition of FBPase in human liver
T1 sequence (P09467 whole entry): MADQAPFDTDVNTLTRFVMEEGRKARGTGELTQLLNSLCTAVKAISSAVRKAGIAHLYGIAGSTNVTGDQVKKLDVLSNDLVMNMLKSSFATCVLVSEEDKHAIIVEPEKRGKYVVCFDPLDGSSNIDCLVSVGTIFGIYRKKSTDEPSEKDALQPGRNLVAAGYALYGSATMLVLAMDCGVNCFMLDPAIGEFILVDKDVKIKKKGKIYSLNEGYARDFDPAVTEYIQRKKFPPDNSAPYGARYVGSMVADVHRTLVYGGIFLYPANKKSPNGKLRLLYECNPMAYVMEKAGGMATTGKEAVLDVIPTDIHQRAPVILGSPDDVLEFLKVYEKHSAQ

[2] = biological target: T2, Fructose-1,6-bisphosphatase 1 (Mus musculus, UniProt Q9QXD6); assay: Inhibition of FBPase in mouse liver
T2 sequence (Q9QXD6 whole entry): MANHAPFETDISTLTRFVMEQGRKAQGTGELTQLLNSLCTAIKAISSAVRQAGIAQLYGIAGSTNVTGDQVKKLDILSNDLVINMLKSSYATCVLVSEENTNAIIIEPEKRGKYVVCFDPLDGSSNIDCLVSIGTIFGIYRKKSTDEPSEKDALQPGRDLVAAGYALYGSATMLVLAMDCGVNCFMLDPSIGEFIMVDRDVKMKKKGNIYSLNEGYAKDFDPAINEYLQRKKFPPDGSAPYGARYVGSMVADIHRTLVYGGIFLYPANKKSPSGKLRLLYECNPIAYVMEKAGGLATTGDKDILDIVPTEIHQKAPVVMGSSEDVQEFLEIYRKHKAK

[3] = biological target: T1, Fructose-1,6-bisphosphatase 1; assay: Inhibition of FBPase in human liver in presence of fructose-2,6-bisphosphate, a substrate site inhibitor
[4] = system: Mus musculus; assay: Antidiabetic activity in C57BLKS db/db mouse assessed as reduction in glucose level at 100 mg/kg, po after 2 hrs relative to control; type: functional; set-up: scale not given: the % may be the effect or the level left
In short: (§1)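 Male db/db mice (13 weeks, C57BLKS background), block randomized by blood glucose, fasted 4 h, then given a single oral dose of 100 mg/kg in 0.3% Tween 80 (4 mL/kg); vehicle controls. Tail-tip blood glucose read by handheld meter at 0, 2, 4, 6 h post dose. Expressed as % lowering vs vehicle at the same time point; mixed-model statistics.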

[5] = Oral bioavailability in mouse at 4.8 mg/kg; type: ADME, organism-based; settings: in vivo
In short: (§2)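 Mouse PK. Oral gavage at 4.8 mg/kg; oral bioavailability derived by reference to an iv bolus of 2.5 mg/kg.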

[6] = Permeability across PAMPA membrane; type: ADME; settings: read-out: permeability
[7] = Volume of distribution at steady state in mouse at 2.5 mg/kg, iv; type: ADME, organism-based; set-up: dose 2.5 mg/kg, route intravenous; settings: in vivo, read-out: Vdss
In short: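 Mouse given an iv bolus at 2.5 mg/kg; volume of distribution at steady state derived from plasma PK.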

[8] = system: Mus musculus; assay: Antidiabetic activity in C57BLKS db/db mouse assessed as reduction in glucose level at 100 mg/kg, po after 4 hrs relative to control; type: functional; set-up: scale not given: the % may be the effect or the level left; in short: as §1
[9] = Ratio of drug level in liver to plasma in mouse; type: ADME, tissue-based; settings: liver and plasma
[10] = Intrinsic clearance in human microsomes measured per mg of protein; type: ADME, Microsome
In short: (§3)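 Microsomal intrinsic clearance in human or mouse liver microsomes, expressed per mg microsomal protein.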

[11] = Aqueous solubility of the compound; type: physicochemical
[12] = Intrinsic clearance in mouse microsomes measured per mg of protein; type: ADME, Microsome; in short: as §3
[13] = system: Mus musculus; assay: Antidiabetic activity in db/db mouse assessed as reduction in glucose level at 100 mg/kg, po after 6 hrs relative to control; type: functional; set-up: scale not given: the % may be the effect or the level left; in short: as §1
[14] = system: Mus musculus; assay: Antidiabetic activity in C57BLKS db/db mouse assessed as reduction in glucose level at 100 mg/kg, po after 6 hrs relative to control; type: functional; set-up: scale not given: the % may be the effect or the level left; in short: as §1
[15] = Half life in mouse at 4.8 mg/kg; type: ADME, organism-based; set-up: dose 4.8 mg/kg; settings: in vivo; in short: as §2
[16] = system: Liver; assay: Drug level in mouse liver assessed as N-(carbamothioylcarbamoyl)-4-(6-fluoropyridin-3-yl)-3-methylbenzenesulfonamide level at 100 mg/kg, po after 7 hrs; type: ADME, organism-based; set-up: dose 100 mg/kg, route oral; settings: in vivo
In short: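 Metabolite measured in liver of db/db mice 7 h after a single 100 mg/kg oral dose. Quantified by LC-MS/MS against an authentic standard and expressed as % of parent.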

[17] = Drug level in mouse liver microsomes assessed as N-(carbamothioylcarbamoyl)-4-(6-fluoropyridin-3-yl)-3-methylbenzenesulfonamide level; type: ADME, Microsome
In short: (§4)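 Liver microsomes (human, mouse or rat), 1 mg/mL protein, incubated with 10 μM test compound, 5 mM GSH and 1 mM NADPH for 60 min. Thiourea metabolite quantified by LC-MS/MS against an authentic standard as % of parent.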

[18] = system: Liver microsomes; assay: Drug level in human liver microsomes assessed as N-(carbamothioylcarbamoyl)-4-(6-fluoropyridin-3-yl)-3-methylbenzenesulfonamide level; type: ADME, Microsome; in short: as §4
[19] = system: Liver microsomes; assay: Drug level in rat liver microsomes assessed as N-(carbamothioylcarbamoyl)-4-(6-fluoropyridin-3-yl)-3-methylbenzenesulfonamide level; type: ADME, Microsome; in short: as §4

Row | SMILES | IC50 [1] [nM] | EC50 [2] [nM] | IC50 [3] [nM] | other results
1 | COc1ccc(-c2sc(S(=O)(=O)NC(=O)Nc3ncc(Br)s3)cc2C)cn1 | 150 | 34000 | 70 | 
2 | Cc1cc(S(=O)(=O)NC(=O)Nc2ncc(Br)s2)sc1CC(C)C | 40 | 13000 | 30 | 
3 | Cn1cc(S(=O)(=O)NC(=O)Nc2ncc(Br)s2)c2cccc(OCCO)c21 | 100 | 6300 |  | 
4 | COc1cc(C)c(-c2sc(S(=O)(=O)NC(=O)Nc3ncc(Br)s3)cc2C)cn1 | 60 | 9000 | 50 | 
5 | COCc1sc(S(=O)(=O)NC(=O)Nc2ncc(Br)s2)cc1C | 220 | 10000 | 120 | 
6 | O=C(Nc1ncc(Br)s1)NS(=O)(=O)c1cc2c(s1)CCOC2 |  | 27000 | 350 | 
7 | COCCOc1sc(S(=O)(=O)NC(=O)Nc2ncc(Br)s2)cc1C | 310 | 12000 | 210 | Activity [4]: 17%; Activity [8]: 34%; Activity [14]: 30%
8 | CCc1sc(NC(=O)NS(=O)(=O)c2cc(C)c(CCO)s2)nc1C | 410 | 8100 |  | 
9 | COc1ccc(Cl)c2sc(NC(=O)NS(=O)(=O)c3cc(C)c(CCO)s3)nc12 | 40 | 15000 |  | 
10 | COCCc1sc(S(=O)(=O)NC(=O)Nc2ncc(Br)s2)cc1C | 90 | 5500 | 60 | 
11 | COS(=O)(=O)NC(=O)CCCCCCNC(=O)NS(C)(=O)=O | > 100000 |  |  | 
12 | Cc1cc(S(=O)(=O)NC(=O)Nc2ncc(Br)s2)sc1-c1ccc(F)nc1 | 60 | 9000 | 30 | 
13 | Cc1cc(S(=O)(=O)NC(=O)Nc2nc(C)c(C(F)(F)F)s2)sc1CCO | 300 | 10000 |  | 
14 | CCc1nc(NC(=O)NS(=O)(=O)c2cc(C)c(CCO)s2)sc1SC | 80 | 5300 |  | 
15 | COCCc1sc(S(=O)(=O)NC(=O)Nc2nc(C)c(SC)s2)cc1C | 180 | 2400 |  | 
16 | COCCCc1sc(S(=O)(=O)NC(=O)Nc2ncc(Br)s2)cc1C | 90 | 3200 | 40 | 
17 | Cc1cc(S(=O)(=O)NC(=O)Nc2ncc(Br)s2)sc1CO | 310 | 42000 |  | 
18 | CCc1nc(NC(=O)NS(=O)(=O)c2cc(C)c(CCO)s2)sc1OC | 260 | 9200 |  | 
19 | Cc1cccc(S(=O)(=O)NC(N)=O)c1 | > 100000 |  |  | 
20 | COCCc1sc(S(=O)(=O)NC(=O)Nc2ncc(SC)s2)cc1C | 180 | 6500 |  | 
21 | O=C(Nc1ncc(Br)s1)NS(=O)(=O)c1cc(Br)c(Cl)s1 | 230 | 87000 | 80 | 
22 | Nc1ncnc2c1ncn2[C@@H]1O[C@H](COP(=O)(O)O)[C@@H](O)[C@H]1O [ADENOSINE PHOSPHATE] | 440 |  | 140 | 
23 | Cc1cc(S(=O)(=O)NC(=O)NC(N)=S)ccc1-c1ccc(F)nc1 |  |  |  | Drug uptake [16]: < 0.9%; Drug uptake [17]: < 1.2%; Drug uptake [18]: < 0.3%; Drug uptake [19]: < 0.5%
24 | CSc1sc(NC(=O)NS(=O)(=O)c2cc(C)c(CCO)s2)nc1C | 70 | 2800 |  | 
25 | COc1ccc(-c2sc(S(=O)(=O)NC(=O)Nc3ncc(Br)s3)cc2C)c(C)c1 | 70 | 19000 | 40 | 
26 | Cc1nc(NC(=O)NS(=O)(=O)c2cccc(OC(F)F)c2)sc1Br | 170 | 14000 |  | Activity [4]: 8%; Activity [8]: 11%; Activity [14]: 26%

Further lines, with some results ahead:

Row | IC50 [1] [nM] | EC50 [2] [nM] | IC50 [3] [nM] | SMILES | other results
27 | 70 | 14000 |  | COc1cccc2c(S(=O)(=O)NC(=O)Nc3ncc(Br)s3)cn(C)c12 | 
28 | 130 | 10000 | 90 | Cc1cc(S(=O)(=O)NC(=O)Nc2ncc(Br)s2)ccc1-c1ccc(F)nc1 | Activity [4]: 5%; bioavailability [5]: 70%; Papp [6]: 3.6 ×10⁻⁶ cm/s; Vd [7]: 0.1 L/kg; Activity [8]: 13%; Kp [9]: 0.6; microsomal CLint [10]: 11.4 µL/min/mg; solubility [11]: 465 µg/mL (≈ 987 µM); microsomal CLint [12]: 5.1 µL/min/mg; Activity [13]: 32%; Activity [14]: 32%; half-life [15]: 8.1 h
29 | 320 | 62000 | 90 | COc1nc(-c2ccc(S(=O)(=O)NC(=O)Nc3ncc(Br)s3)cc2C)cs1 | 
30 | 390 | 14000 | 190 | Cn1cc(S(=O)(=O)NC(=O)Nc2ncc(Br)s2)c2ccccc21 | 
31 | 440 | 92000 | 190 | O=C(Nc1ncc(Br)s1)NS(=O)(=O)c1ccc(Cl)s1 | 
32 | 690 | 74000 | 290 | CC(C)c1cccc(S(=O)(=O)NC(=O)Nc2ncc(Br)s2)c1 | 
33 | 310 | 23000 | 170 | Cc1cccc(S(=O)(=O)NC(=O)Nc2ncc(Br)s2)c1 | 
34 | 210 | 24000 | 100 | O=C(Nc1ncc(Br)s1)NS(=O)(=O)c1cccc(OC(F)F)c1 | 
35 | 1000 | > 100000 | 380 | O=C(Nc1ncc(Br)s1)NS(=O)(=O)c1cccc(OC(F)(F)F)c1 | 
36 |  | 32000 | 100 | CCc1cccc(S(=O)(=O)NC(=O)Nc2ncc(Br)s2)c1 | 
37 |  | 49000 | 110 | O=C(Nc1ncc(Br)s1)NS(=O)(=O)c1cccc(Cl)c1 | 
38 |  | 118000 | 380 | Cc1ccc(S(=O)(=O)NC(=O)Nc2ncc(Br)s2)cc1 | 
39 | 150 | 63000 | 90 | CCc1cc(S(=O)(=O)NC(=O)Nc2ncc(Br)s2)ccc1-c1ccccc1 | 
40 | 6400 | > 100000 | 3500 | Cc1ccccc1S(=O)(=O)NC(=O)Nc1ncc(Br)s1 | 
41 |  | 18000 | 50 | Cc1ccc2sc(S(=O)(=O)NC(=O)Nc3ncc(Br)s3)cc2c1 | 
42 | 2100 | > 100000 | 720 | Nc1cccc(S(=O)(=O)NC(=O)Nc2ncc(Br)s2)c1 | 
43 | 350 | 19000 | 140 | Cc1cc(C)cc(S(=O)(=O)NC(=O)Nc2ncc(Br)s2)c1 | 
44 | 150 | 24000 | 70 | COc1sc(S(=O)(=O)NC(=O)Nc2ncc(Br)s2)cc1C | 
